# According to ChEMBL document CHEMBL4028879, “Structure-Activity Relationship Studies of Pyrimido[5,4-b]indoles as Selective Toll-Like Receptor 4 Ligands” (J Med Chem, 2017):
# pEC50: −log10 of the molar value.
# Test system: not listed separately
# Assay: Cytotoxicity against C57BL/6 mouse primary BMDC assessed as cell viability at 5 uM after 18 hrs by MTT assay relative to control
# Format: cell-based
# Details: primary BMDC (bone marrow-derived dendritic cells), read-out: Activity
row,Compound,"viability at 18 h, 5 µM [%]"
1,Cn1c2ccccc2c2nc(NCCC(=O)NC3CCCCC3)n(-c3ccccc3)c(=O)c21,92
2,Cn1c2ccc(N)cc2c2nc(SCC(=O)NC3CCCCC3)n(-c3ccccc3)c(=O)c21,102
3,O=C(CSc1nc2c3c([nH]c2c(=O)n1-c1ccccc1)CCCC3)NC1CCCCC1,91
4,Cn1c2ccc(-c3ccc(-c4ccccc4)cc3)cc2c2nc(SCC(=O)NC3CCCCC3)n(-c3ccccc3)c(=O)c21,23
5,Cc1[nH]c2c(=O)n(-c3ccccc3)c(SCC(=O)NC3CCCCC3)nc2c1C,70
6,O=C(CSc1nc2c3c([nH]c2c(=O)n1-c1ccccc1)CCCCC3)NC1CCCCC1,84
7,CCCCCCCC(=O)Nc1ccc2c(c1)c1nc(SCC(=O)NC3CCCCC3)n(-c3ccccc3)c(=O)c1n2C,35
8,O=c1c2[nH]c3ccccc3c2nc(SCCCC2CCCCC2)n1-c1ccccc1,57
9,O=C(CSc1nc2cc[nH]c2c(=O)n1-c1ccccc1)NC1CCCCC1,99
10,Cn1c2ccc(I)cc2c2nc(SCC(=O)NC3CCCCC3)n(-c3ccccc3)c(=O)c21,75
11,Cn1c2ccc(NC(=O)c3ccccc3)cc2c2nc(SCC(=O)NC3CCCCC3)n(-c3ccccc3)c(=O)c21,43
12,Cn1c2ccc(NC(=O)CCC(=O)O)cc2c2nc(SCC(=O)NC3CCCCC3)n(-c3ccccc3)c(=O)c21,75
13,Cn1c2ccc(C#N)cc2c2nc(SCC(=O)NC3CCCCC3)n(-c3ccccc3)c(=O)c21,107

# Target: T1, Toll-like receptor 4 (Mus musculus) (UniProt Q9QUK6)
# T1 sequence (whole entry): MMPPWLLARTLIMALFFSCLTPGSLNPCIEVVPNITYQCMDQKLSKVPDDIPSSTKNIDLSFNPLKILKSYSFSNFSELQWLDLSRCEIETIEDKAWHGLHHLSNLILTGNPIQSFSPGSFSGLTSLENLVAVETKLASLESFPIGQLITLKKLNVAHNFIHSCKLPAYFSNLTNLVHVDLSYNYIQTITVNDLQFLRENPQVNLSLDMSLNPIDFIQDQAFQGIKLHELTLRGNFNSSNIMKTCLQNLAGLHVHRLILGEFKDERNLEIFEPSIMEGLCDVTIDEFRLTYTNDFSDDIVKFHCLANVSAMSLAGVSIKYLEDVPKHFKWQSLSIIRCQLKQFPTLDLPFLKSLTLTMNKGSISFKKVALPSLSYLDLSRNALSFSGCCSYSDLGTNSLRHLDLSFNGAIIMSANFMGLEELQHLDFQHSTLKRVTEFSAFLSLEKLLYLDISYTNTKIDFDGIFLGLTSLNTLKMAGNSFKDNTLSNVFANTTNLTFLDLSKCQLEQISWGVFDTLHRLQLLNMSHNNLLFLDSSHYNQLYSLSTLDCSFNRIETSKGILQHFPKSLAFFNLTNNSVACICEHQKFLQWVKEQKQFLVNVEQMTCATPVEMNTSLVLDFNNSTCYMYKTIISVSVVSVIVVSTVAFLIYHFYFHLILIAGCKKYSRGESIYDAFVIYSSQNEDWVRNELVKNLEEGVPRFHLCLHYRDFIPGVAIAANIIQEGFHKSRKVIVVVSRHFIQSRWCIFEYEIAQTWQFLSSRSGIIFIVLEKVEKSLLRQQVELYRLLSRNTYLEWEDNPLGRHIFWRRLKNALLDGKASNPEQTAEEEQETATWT
# Assay: Agonist activity at TLR4 in C57BL/6 mouse primary BMDC assessed as induction of IL-6 release at 5 uM after 18 hrs by ELISA relative to N-cyclohexyl-2-(5-methyl-4-oxo-3-phenyl-4,5-dihydro-3H-pyrimido[5,4-b]indol-2-ylthio)acetamide
# Details: not given
row,Compound,Activity [%]
1,CCCCCCCC(=O)Nc1ccc2c(c1)c1nc(SCC(=O)NC3CCCCC3)n(-c3ccccc3)c(=O)c1n2C,0
2,O=c1c2[nH]c3ccccc3c2nc(SCCCC2CCCCC2)n1-c1ccccc1,0
3,O=C(CSc1nc2cc[nH]c2c(=O)n1-c1ccccc1)NC1CCCCC1,0
4,Cn1c2ccc(NC(=O)c3ccccc3)cc2c2nc(SCC(=O)NC3CCCCC3)n(-c3ccccc3)c(=O)c21,7
5,Cn1c2ccc(NC(=O)CCC(=O)O)cc2c2nc(SCC(=O)NC3CCCCC3)n(-c3ccccc3)c(=O)c21,0
6,Cn1c2ccc(C#N)cc2c2nc(SCC(=O)NC3CCCCC3)n(-c3ccccc3)c(=O)c21,45

# Results, then the compound that gave them:
row,Activity [%],Compound
1,0,Cn1c2ccccc2c2nc(NCCC(=O)NC3CCCCC3)n(-c3ccccc3)c(=O)c21
2,0,Cn1c2ccc(N)cc2c2nc(SCC(=O)NC3CCCCC3)n(-c3ccccc3)c(=O)c21
3,80,O=C(CSc1nc2c3c([nH]c2c(=O)n1-c1ccccc1)CCCC3)NC1CCCCC1
4,0,Cn1c2ccc(-c3ccc(-c4ccccc4)cc3)cc2c2nc(SCC(=O)NC3CCCCC3)n(-c3ccccc3)c(=O)c21
5,78,Cc1[nH]c2c(=O)n(-c3ccccc3)c(SCC(=O)NC3CCCCC3)nc2c1C
6,115,O=C(CSc1nc2c3c([nH]c2c(=O)n1-c1ccccc1)CCCCC3)NC1CCCCC1
7,74,Cn1c2ccc(I)cc2c2nc(SCC(=O)NC3CCCCC3)n(-c3ccccc3)c(=O)c21

# Target: T2, Toll-like receptor 4 (Homo sapiens, UniProt O00206)
# Assay: Agonist activity at human TLR4 expressed in HEK293 blue cells assessed as induction of NF-kappaB activation-mediated SEAP production by measuring AUC after 20 to 24 hrs by colorimetric assay relative to N-cyclohexyl-2-(5-methyl-4-oxo-3-phenyl-4,5-dihydro-3H-pyrimido[5,4-b]indol-2-ylthio)acetamide
# Format: cell-based
# Details: not given
# T2 sequence (O00206 whole entry): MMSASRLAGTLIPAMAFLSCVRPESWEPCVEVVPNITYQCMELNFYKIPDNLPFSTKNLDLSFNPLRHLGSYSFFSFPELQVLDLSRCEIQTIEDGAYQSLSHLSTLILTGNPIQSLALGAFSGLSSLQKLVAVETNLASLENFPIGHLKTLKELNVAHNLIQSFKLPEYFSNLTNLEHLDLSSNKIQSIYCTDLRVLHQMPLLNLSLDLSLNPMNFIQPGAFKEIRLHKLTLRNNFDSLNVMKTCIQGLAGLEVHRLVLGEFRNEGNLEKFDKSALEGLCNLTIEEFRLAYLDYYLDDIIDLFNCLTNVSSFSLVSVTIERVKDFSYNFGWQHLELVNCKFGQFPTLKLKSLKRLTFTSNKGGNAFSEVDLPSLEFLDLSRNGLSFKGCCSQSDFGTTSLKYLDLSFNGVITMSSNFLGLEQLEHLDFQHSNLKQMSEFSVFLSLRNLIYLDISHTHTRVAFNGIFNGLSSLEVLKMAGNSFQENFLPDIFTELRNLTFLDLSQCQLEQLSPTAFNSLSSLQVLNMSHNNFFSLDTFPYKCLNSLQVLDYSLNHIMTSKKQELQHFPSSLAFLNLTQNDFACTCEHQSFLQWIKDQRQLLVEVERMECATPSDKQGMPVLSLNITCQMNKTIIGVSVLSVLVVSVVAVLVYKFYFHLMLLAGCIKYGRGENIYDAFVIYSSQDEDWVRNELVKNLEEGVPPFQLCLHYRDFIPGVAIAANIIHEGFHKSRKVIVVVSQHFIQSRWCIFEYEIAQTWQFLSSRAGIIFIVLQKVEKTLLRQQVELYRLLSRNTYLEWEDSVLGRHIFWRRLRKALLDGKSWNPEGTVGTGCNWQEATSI
row,Compound,Activity [%]
1,CCCCCCCC(=O)Nc1ccc2c(c1)c1nc(SCC(=O)NC3CCCCC3)n(-c3ccccc3)c(=O)c1n2C,15
2,O=c1c2[nH]c3ccccc3c2nc(SCCCC2CCCCC2)n1-c1ccccc1,9
3,O=C(CSc1nc2cc[nH]c2c(=O)n1-c1ccccc1)NC1CCCCC1,7
4,Cn1c2ccc(NC(=O)c3ccccc3)cc2c2nc(SCC(=O)NC3CCCCC3)n(-c3ccccc3)c(=O)c21,26
5,Cn1c2ccc(NC(=O)CCC(=O)O)cc2c2nc(SCC(=O)NC3CCCCC3)n(-c3ccccc3)c(=O)c21,28
6,Cn1c2ccc(C#N)cc2c2nc(SCC(=O)NC3CCCCC3)n(-c3ccccc3)c(=O)c21,12

# Now from value to compound:
row,Activity [%],Compound
1,8,Cn1c2ccccc2c2nc(NCCC(=O)NC3CCCCC3)n(-c3ccccc3)c(=O)c21
2,17,Cn1c2ccc(N)cc2c2nc(SCC(=O)NC3CCCCC3)n(-c3ccccc3)c(=O)c21
3,27,O=C(CSc1nc2c3c([nH]c2c(=O)n1-c1ccccc1)CCCC3)NC1CCCCC1
4,31,Cn1c2ccc(-c3ccc(-c4ccccc4)cc3)cc2c2nc(SCC(=O)NC3CCCCC3)n(-c3ccccc3)c(=O)c21
5,18,Cc1[nH]c2c(=O)n(-c3ccccc3)c(SCC(=O)NC3CCCCC3)nc2c1C
6,137,O=C(CSc1nc2c3c([nH]c2c(=O)n1-c1ccccc1)CCCCC3)NC1CCCCC1
7,204,Cn1c2ccc(I)cc2c2nc(SCC(=O)NC3CCCCC3)n(-c3ccccc3)c(=O)c21

# Target: T1, Toll-like receptor 4 (Mus musculus)
# Assay: Agonist activity at mouse TLR4 expressed in HEK293 blue cells assessed as induction of NF-kappaB activation-mediated SEAP production by measuring AUC after 20 to 24 hrs by colorimetric assay relative to N-cyclohexyl-2-(5-methyl-4-oxo-3-phenyl-4,5-dihydro-3H-pyrimido[5,4-b]indol-2-ylthio)acetamide
# Format: cell-based
# Details: not given
row,Compound,Activity [%]
1,CCCCCCCC(=O)Nc1ccc2c(c1)c1nc(SCC(=O)NC3CCCCC3)n(-c3ccccc3)c(=O)c1n2C,1
2,O=c1c2[nH]c3ccccc3c2nc(SCCCC2CCCCC2)n1-c1ccccc1,1
3,O=C(CSc1nc2cc[nH]c2c(=O)n1-c1ccccc1)NC1CCCCC1,4
4,Cn1c2ccc(NC(=O)c3ccccc3)cc2c2nc(SCC(=O)NC3CCCCC3)n(-c3ccccc3)c(=O)c21,2
5,Cn1c2ccc(NC(=O)CCC(=O)O)cc2c2nc(SCC(=O)NC3CCCCC3)n(-c3ccccc3)c(=O)c21,3
6,Cn1c2ccc(C#N)cc2c2nc(SCC(=O)NC3CCCCC3)n(-c3ccccc3)c(=O)c21,14

# Continued, values first:
row,Activity [%],Compound
1,2,Cn1c2ccccc2c2nc(NCCC(=O)NC3CCCCC3)n(-c3ccccc3)c(=O)c21
2,3,Cn1c2ccc(N)cc2c2nc(SCC(=O)NC3CCCCC3)n(-c3ccccc3)c(=O)c21
3,36,O=C(CSc1nc2c3c([nH]c2c(=O)n1-c1ccccc1)CCCC3)NC1CCCCC1
4,1,Cn1c2ccc(-c3ccc(-c4ccccc4)cc3)cc2c2nc(SCC(=O)NC3CCCCC3)n(-c3ccccc3)c(=O)c21
5,28,Cc1[nH]c2c(=O)n(-c3ccccc3)c(SCC(=O)NC3CCCCC3)nc2c1C
6,82,O=C(CSc1nc2c3c([nH]c2c(=O)n1-c1ccccc1)CCCCC3)NC1CCCCC1
7,104,Cn1c2ccc(I)cc2c2nc(SCC(=O)NC3CCCCC3)n(-c3ccccc3)c(=O)c21

# Target: T3, Toll-like receptor 4 (Mus musculus, UniProt Q9QUK6)
# T3 sequence (Q9QUK6 whole entry): T1 sequence (whole entry)
# Assay: Agonist activity at mouse TLR4 expressed in HEK293 blue cells assessed as induction of NF-kappaB activation-mediated SEAP production after 20 to 24 hrs by colorimetric assay
# Format: cell-based
# Details: not given
# Procedure, shortened: (§1)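 HEK-Blue cells expressing human or mouse TLR4, 2.5 × 10⁴/well in DMEM with 10% FBS, pyruvate, glutamine and antibiotics. Graded doses from 20 mM DMSO stocks, final DMSO 0.05%. Supernatants harvested after 20–24 h; SEAP read by colorimetric substrate at 630 nm. EC50 taken as the concentration giving 50% of maximal activation. LPS 100 ng/mL served as positive control.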
row,Compound,pEC50
1,CCCCCCCC(=O)Nc1ccc2c(c1)c1nc(SCC(=O)NC3CCCCC3)n(-c3ccccc3)c(=O)c1n2C,< 5.00
2,O=c1c2[nH]c3ccccc3c2nc(SCCCC2CCCCC2)n1-c1ccccc1,< 5.00
3,O=C(CSc1nc2cc[nH]c2c(=O)n1-c1ccccc1)NC1CCCCC1,< 5.00
4,Cn1c2ccc(NC(=O)c3ccccc3)cc2c2nc(SCC(=O)NC3CCCCC3)n(-c3ccccc3)c(=O)c21,< 5.00
5,Cn1c2ccc(NC(=O)CCC(=O)O)cc2c2nc(SCC(=O)NC3CCCCC3)n(-c3ccccc3)c(=O)c21,< 5.00
6,Cn1c2ccc(C#N)cc2c2nc(SCC(=O)NC3CCCCC3)n(-c3ccccc3)c(=O)c21,< 5.00

# Second part, the compound after the results:
row,pEC50,Compound
1,< 5.00,Cn1c2ccccc2c2nc(NCCC(=O)NC3CCCCC3)n(-c3ccccc3)c(=O)c21
2,< 5.00,Cn1c2ccc(N)cc2c2nc(SCC(=O)NC3CCCCC3)n(-c3ccccc3)c(=O)c21
3,5.15,O=C(CSc1nc2c3c([nH]c2c(=O)n1-c1ccccc1)CCCC3)NC1CCCCC1
4,< 5.00,Cn1c2ccc(-c3ccc(-c4ccccc4)cc3)cc2c2nc(SCC(=O)NC3CCCCC3)n(-c3ccccc3)c(=O)c21
5,< 5.00,Cc1[nH]c2c(=O)n(-c3ccccc3)c(SCC(=O)NC3CCCCC3)nc2c1C
6,5.55,O=C(CSc1nc2c3c([nH]c2c(=O)n1-c1ccccc1)CCCCC3)NC1CCCCC1
7,5.60,Cn1c2ccc(I)cc2c2nc(SCC(=O)NC3CCCCC3)n(-c3ccccc3)c(=O)c21

# Target: T2, Toll-like receptor 4
# Assay: Agonist activity at human TLR4 expressed in HEK293 blue cells assessed as induction of NF-kappaB activation-mediated SEAP production after 20 to 24 hrs by colorimetric assay
# Format: cell-based
# Details: not given
# Procedure, shortened: as §1
row,Compound,pEC50
1,CCCCCCCC(=O)Nc1ccc2c(c1)c1nc(SCC(=O)NC3CCCCC3)n(-c3ccccc3)c(=O)c1n2C,< 5.00
2,O=c1c2[nH]c3ccccc3c2nc(SCCCC2CCCCC2)n1-c1ccccc1,< 5.00
3,O=C(CSc1nc2cc[nH]c2c(=O)n1-c1ccccc1)NC1CCCCC1,< 5.00
4,Cn1c2ccc(NC(=O)c3ccccc3)cc2c2nc(SCC(=O)NC3CCCCC3)n(-c3ccccc3)c(=O)c21,< 5.00
5,Cn1c2ccc(NC(=O)CCC(=O)O)cc2c2nc(SCC(=O)NC3CCCCC3)n(-c3ccccc3)c(=O)c21,< 5.00
6,Cn1c2ccc(C#N)cc2c2nc(SCC(=O)NC3CCCCC3)n(-c3ccccc3)c(=O)c21,< 5.00

# Further lines, results first:
row,pEC50,Compound
1,< 5.00,Cn1c2ccccc2c2nc(NCCC(=O)NC3CCCCC3)n(-c3ccccc3)c(=O)c21
2,< 5.00,Cn1c2ccc(N)cc2c2nc(SCC(=O)NC3CCCCC3)n(-c3ccccc3)c(=O)c21
3,< 5.00,O=C(CSc1nc2c3c([nH]c2c(=O)n1-c1ccccc1)CCCC3)NC1CCCCC1
4,< 5.00,Cn1c2ccc(-c3ccc(-c4ccccc4)cc3)cc2c2nc(SCC(=O)NC3CCCCC3)n(-c3ccccc3)c(=O)c21
5,< 5.00,Cc1[nH]c2c(=O)n(-c3ccccc3)c(SCC(=O)NC3CCCCC3)nc2c1C
6,5.13,O=C(CSc1nc2c3c([nH]c2c(=O)n1-c1ccccc1)CCCCC3)NC1CCCCC1
7,5.43,Cn1c2ccc(I)cc2c2nc(SCC(=O)NC3CCCCC3)n(-c3ccccc3)c(=O)c21
